# Experimental data as given in ChEMBL document CHEMBL4689842, “EUbOPEN Chemogenomics Library wave 1” (2021).
# “And” between values parts separate entries of the source, which are not always exact repeats. Equal values may be shown once.
# System: U2OS
# Experiment: Multiplex assay against U2OS
# Assay type: toxicity, cell-based
# Conditions: human
# Procedure, shortened: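 With compound added, live cells were imaged on a CQ1 microscope at 37°C and 5% CO2; staining with Hoechst33342, BioTracker Green Microtubule Cytoskeleton Dye, MitoTracker Red and Annexin V Alexa Fluor 680 had been done at seeding. The CellPathfinder machine-learning gating scheme split cells into Hoechst high-intensity objects or normal cells, normal cells into healthy, pyknosed or fragmented nuclei, and pyknosed cells into mitotic or apoptotic. The tubulin, mitochondrial-mass and membrane-permeability phenotypes are per cents of healthy-nucleus cells.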
# [1] = 12 h, 1 µM, compound concentration 1 uM, replicate 1
# [2] = 12 h, 1 µM, compound concentration 1 uM, replicate 2
# [3] = 12 h, 10 µM, compound concentration 10 uM, replicate 1
# [4] = 12 h, 10 µM, compound concentration 10 uM, replicate 2
# [5] = 24 h, 1 µM, compound concentration 1 uM, replicate 1
# [6] = 24 h, 1 µM, compound concentration 1 uM, replicate 2
# [7] = 24 h, 10 µM, compound concentration 10 uM, replicate 1
# [8] = 24 h, 10 µM, compound concentration 10 uM, replicate 2
# [9] = 48 h, 1 µM, compound concentration 1 uM, replicate 1
# [10] = 48 h, 1 µM, compound concentration 1 uM, replicate 2
# [11] = 48 h, 10 µM, compound concentration 10 uM, replicate 1
# [12] = 48 h, 10 µM, compound concentration 10 uM, replicate 2
smiles,measurement,setting,value
COc1ccccc1CN[C@H]1C2CCN(CC2)[C@H]1C(c1ccccc1)c1ccccc1 [CP-96345],Population Apoptotic (%),[1],22%
same,Population Fragmented Nuclei (%),[1],14%
same,Population Healthy Nuclei (%),[1],71%
same,Population Hoechst High Intensity Objects (%),[1],11%
same,Population Membrane Permeable-Phenotype (%),[1],8%
same,Population Mitochondria Different-Phenotype (%),[1],20%
same,Population Mitotic Cells (%),[1],77%
same,Population Normal (%),[1],88%
same,Population Pyknosed Nuclei (%),[1],14%
same,Population Tubulin-Different-Phenotype (%),[1],16%
same,Total Cell Count,[1],136
same,Population Apoptotic (%),[2],66%
same,Population Fragmented Nuclei (%),[2],4%
same,Population Healthy Nuclei (%),[2],92%
same,Population Hoechst High Intensity Objects (%),[2],0%
same,Population Membrane Permeable-Phenotype (%),[2],4%
same,Population Mitochondria Different-Phenotype (%),[2],7%
same,Population Mitotic Cells (%),[2],33%
same,Population Normal (%),[2],100%
same,Population Pyknosed Nuclei (%),[2],3%
same,Population Tubulin-Different-Phenotype (%),[2],8%
same,Total Cell Count,[2],90
same,Population Apoptotic (%),[3],51%
same,Population Fragmented Nuclei (%),[3],10%
same,Population Healthy Nuclei (%),[3],65%
same,Population Hoechst High Intensity Objects (%),[3],6%
same,Population Membrane Permeable-Phenotype (%),[3],7%
same,Population Mitochondria Different-Phenotype (%),[3],87%
same,Population Mitotic Cells (%),[3],48%
same,Population Normal (%),[3],93%
same,Population Pyknosed Nuclei (%),[3],24%
same,Population Tubulin-Different-Phenotype (%),[3],84%
same,Total Cell Count,[3],127
same,Population Apoptotic (%),[4],50%
same,Population Fragmented Nuclei (%),[4],2%
same,Population Healthy Nuclei (%),[4],86%
same,Population Hoechst High Intensity Objects (%),[4],3%
same,Population Membrane Permeable-Phenotype (%),[4],1%
same,Population Mitochondria Different-Phenotype (%),[4],45%
same,Population Mitotic Cells (%),[4],50%
same,Population Normal (%),[4],96%
same,Population Pyknosed Nuclei (%),[4],10%
same,Population Tubulin-Different-Phenotype (%),[4],26%
same,Total Cell Count,[4],77
same,Population Apoptotic (%),[5],45%
same,Population Fragmented Nuclei (%),[5],12%
same,Population Healthy Nuclei (%),[5],79%
same,Population Hoechst High Intensity Objects (%),[5],7%
same,Population Membrane Permeable-Phenotype (%),[5],6%
same,Population Mitochondria Different-Phenotype (%),[5],13%
same,Population Mitotic Cells (%),[5],54%
same,Population Normal (%),[5],92%
same,Population Pyknosed Nuclei (%),[5],7%
same,Population Tubulin-Different-Phenotype (%),[5],7%
same,Total Cell Count,[5],154
same,Population Apoptotic (%),[6],54%
same,Population Fragmented Nuclei (%),[6],4%
same,Population Healthy Nuclei (%),[6],85%
same,Population Hoechst High Intensity Objects (%),[6],2%
same,Population Membrane Permeable-Phenotype (%),[6],1%
same,Population Mitochondria Different-Phenotype (%),[6],4%
same,Population Mitotic Cells (%),[6],45%
same,Population Normal (%),[6],97%
same,Population Pyknosed Nuclei (%),[6],9%
same,Population Tubulin-Different-Phenotype (%),[6],17%
same,Total Cell Count,[6],114
same,Population Apoptotic (%),[7],75%
same,Population Fragmented Nuclei (%),[7],18%
same,Population Healthy Nuclei (%),[7],59%
same,Population Hoechst High Intensity Objects (%),[7],8%
same,Population Membrane Permeable-Phenotype (%),[7],6%
same,Population Mitochondria Different-Phenotype (%),[7],90%
same,Population Mitotic Cells (%),[7],25%
same,Population Normal (%),[7],91%
same,Population Pyknosed Nuclei (%),[7],22%
same,Population Tubulin-Different-Phenotype (%),[7],69%
same,Total Cell Count,[7],157
same,Population Apoptotic (%),[8],40%
same,Population Fragmented Nuclei (%),[8],2%
same,Population Healthy Nuclei (%),[8],81%
same,Population Hoechst High Intensity Objects (%),[8],1%
same,Population Membrane Permeable-Phenotype (%),[8],2%
same,Population Mitochondria Different-Phenotype (%),[8],31%
same,Population Mitotic Cells (%),[8],60%
same,Population Normal (%),[8],98%
same,Population Pyknosed Nuclei (%),[8],16%
same,Population Tubulin-Different-Phenotype (%),[8],14%
same,Total Cell Count,[8],92
same,Population Apoptotic (%),[9],80%
same,Population Fragmented Nuclei (%),[9],7%
same,Population Healthy Nuclei (%),[9],85%
same,Population Hoechst High Intensity Objects (%),[9],3%
same,Population Membrane Permeable-Phenotype (%),[9],2%
same,Population Mitochondria Different-Phenotype (%),[9],9%
same,Population Mitotic Cells (%),[9],20%
same,Population Normal (%),[9],96%
same,Population Pyknosed Nuclei (%),[9],6%
same,Population Tubulin-Different-Phenotype (%),[9],5%
same,Total Cell Count,[9],227
same,Population Apoptotic (%),[10],62%
same,Population Fragmented Nuclei (%),[10],5%
same,Population Healthy Nuclei (%),[10],89%
same,Population Hoechst High Intensity Objects (%),[10],0%
same,Population Membrane Permeable-Phenotype (%),[10],4%
same,Population Mitochondria Different-Phenotype (%),[10],12%
same,Population Mitotic Cells (%),[10],37%
same,Population Normal (%),[10],99%
same,Population Pyknosed Nuclei (%),[10],4%
same,Population Tubulin-Different-Phenotype (%),[10],21%
same,Total Cell Count,[10],164
same,Population Apoptotic (%),[11],74%
same,Population Fragmented Nuclei (%),[11],17%
same,Population Healthy Nuclei (%),[11],58%
same,Population Hoechst High Intensity Objects (%),[11],4%
same,Population Membrane Permeable-Phenotype (%),[11],11%
same,Population Mitochondria Different-Phenotype (%),[11],78%
same,Population Mitotic Cells (%),[11],25%
same,Population Normal (%),[11],95%
same,Population Pyknosed Nuclei (%),[11],23%
same,Population Tubulin-Different-Phenotype (%),[11],55%
same,Total Cell Count,[11],194
same,Population Apoptotic (%),[12],33%
same,Population Fragmented Nuclei (%),[12],9%
same,Population Healthy Nuclei (%),[12],80%
same,Population Hoechst High Intensity Objects (%),[12],1%
same,Population Membrane Permeable-Phenotype (%),[12],6%
same,Population Mitochondria Different-Phenotype (%),[12],14%
same,Population Mitotic Cells (%),[12],66%
same,Population Normal (%),[12],98%
same,Population Pyknosed Nuclei (%),[12],10%
same,Population Tubulin-Different-Phenotype (%),[12],13%
same,Total Cell Count,[12],146
CNC(=O)c1ccc(Nc2ncc(C(F)(F)F)c(NCc3nccnc3N(C)S(C)(=O)=O)n2)cc1 [DEFACTINIB],Population Apoptotic (%),[1],22% and 66%
same,Population Healthy Nuclei (%),[1],90% and 65%
same,Population Hoechst High Intensity Objects (%),[1],4% and 6%
same,Population Membrane Permeable-Phenotype (%),[1],13% and 37%
same,Population Mitochondria Different-Phenotype (%),[1],27% and 15%
same,Population Mitotic Cells (%),[1],77% and 33%
same,Population Normal (%),[1],95% and 93%
same,Population Pyknosed Nuclei (%),[1],4% and 12%
same,Population Tubulin-Different-Phenotype (%),[1],21% and 36%
same,Total Cell Count,[1],194 and 96
same,Population Apoptotic (%),[2],25% and 42%
same,Population Fragmented Nuclei (%),[2],6% and 9%
same,Population Healthy Nuclei (%),[2],89% and 77%
same,Population Hoechst High Intensity Objects (%),[2],13% and 9%
same,Population Mitochondria Different-Phenotype (%),[2],28% and 16%
same,Population Mitotic Cells (%),[2],75% and 57%
same,Population Normal (%),[2],86% and 90%
same,Population Pyknosed Nuclei (%),[2],13%
same,Population Tubulin-Different-Phenotype (%),[2],24%
same,Total Cell Count,[2],107 and 86
same,Population Apoptotic (%),[3],64% and 37%
same,Population Fragmented Nuclei (%),[3],14% and 7%
same,Population Healthy Nuclei (%),[3],65% and 83%
same,Population Hoechst High Intensity Objects (%),[3],8% and 3%
same,Population Mitochondria Different-Phenotype (%),[3],13% and 25%
same,Population Mitotic Cells (%),[3],35% and 62%
same,Population Normal (%),[3],91% and 96%
same,Population Pyknosed Nuclei (%),[3],20% and 8%
same,Population Tubulin-Different-Phenotype (%),[3],32% and 24%
same,Total Cell Count,[3],148 and 188
same,Population Apoptotic (%),[4],33% and 28%
same,Population Healthy Nuclei (%),[4],44% and 80%
same,Population Hoechst High Intensity Objects (%),[4],30% and 18%
same,Population Membrane Permeable-Phenotype (%),[4],26%
same,Population Mitotic Cells (%),[4],66% and 71%
same,Population Normal (%),[4],69% and 81%
same,Population Pyknosed Nuclei (%),[4],10%
same,Population Tubulin-Different-Phenotype (%),[4],23% and 30%
same,Total Cell Count,[4],166 and 106
same,Population Apoptotic (%),[5],46% and 76%
same,Population Healthy Nuclei (%),[5],88% and 62%
same,Population Hoechst High Intensity Objects (%),[5],0% and 10%
same,Population Mitochondria Different-Phenotype (%),[5],29% and 32%
same,Population Mitotic Cells (%),[5],53% and 24%
same,Population Normal (%),[5],99% and 89%
same,Population Pyknosed Nuclei (%),[5],5% and 15%
same,Population Tubulin-Different-Phenotype (%),[5],30% and 46%
same,Total Cell Count,[5],259
same,Population Fragmented Nuclei (%),[6],7% and 20%
same,Population Healthy Nuclei (%),[6],90% and 57%
same,Population Hoechst High Intensity Objects (%),[6],9% and 7%
same,Population Mitochondria Different-Phenotype (%),[6],37% and 31%
same,Population Mitotic Cells (%),[6],100% and 34%
same,Population Normal (%),[6],90% and 92%
same,Population Tubulin-Different-Phenotype (%),[6],29% and 36%
same,Total Cell Count,[6],129 and 90
same,Population Apoptotic (%),[7],68% and 42%
same,Population Healthy Nuclei (%),[7],51% and 88%
same,Population Mitochondria Different-Phenotype (%),[7],28% and 32%
same,Population Mitotic Cells (%),[7],31% and 57%
same,Population Normal (%),[7],89% and 97%
same,Population Tubulin-Different-Phenotype (%),[7],40% and 26%
same,Total Cell Count,[7],139 and 241
same,Population Apoptotic (%),[8],40% and 20%
same,Population Hoechst High Intensity Objects (%),[8],27% and 11%
same,Population Membrane Permeable-Phenotype (%),[8],25% and 17%
same,Population Mitochondria Different-Phenotype (%),[8],37% and 38%
same,Population Mitotic Cells (%),[8],59% and 80%
same,Population Normal (%),[8],72% and 88%
same,Population Tubulin-Different-Phenotype (%),[8],34% and 28%
same,Total Cell Count,[8],163 and 126
